The list is not random: actives were taken first. Their share in the collection is about 2.9%.
SIRT5 block: blocks human SIRT5 desuccinylation of peptide. 330,000 compounds, 1.1% hits. AID 652115. inhibition, % at 15 µM. Purified SirT5, succinyl-peptide AMC, trypsin-coupled fluorescence; in the data active = inhibition above about 15%; inconclusive = no clear call, values can overlap the other calls
E-sel inducer: induces E-selectin expression in human endothelial cells. 260,000 compounds, 0.37% hits. activation, % at 7.58 µM. HUVEC E-selectin immunofluorescence imaging; normalized: neutral wells 0, TNF-alpha wells 100. P16581;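 active = mean E-selectin-positive cell signal at least 10% of the positive control, reached in at least 60% of replicates, without over 20% cell loss; inconclusive = no rule given, readout overlaps actives, possibly toxicity-flagged; inactive = the rest, including those meeting only one limit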
Target sequence (P16581 whole entry, looked up): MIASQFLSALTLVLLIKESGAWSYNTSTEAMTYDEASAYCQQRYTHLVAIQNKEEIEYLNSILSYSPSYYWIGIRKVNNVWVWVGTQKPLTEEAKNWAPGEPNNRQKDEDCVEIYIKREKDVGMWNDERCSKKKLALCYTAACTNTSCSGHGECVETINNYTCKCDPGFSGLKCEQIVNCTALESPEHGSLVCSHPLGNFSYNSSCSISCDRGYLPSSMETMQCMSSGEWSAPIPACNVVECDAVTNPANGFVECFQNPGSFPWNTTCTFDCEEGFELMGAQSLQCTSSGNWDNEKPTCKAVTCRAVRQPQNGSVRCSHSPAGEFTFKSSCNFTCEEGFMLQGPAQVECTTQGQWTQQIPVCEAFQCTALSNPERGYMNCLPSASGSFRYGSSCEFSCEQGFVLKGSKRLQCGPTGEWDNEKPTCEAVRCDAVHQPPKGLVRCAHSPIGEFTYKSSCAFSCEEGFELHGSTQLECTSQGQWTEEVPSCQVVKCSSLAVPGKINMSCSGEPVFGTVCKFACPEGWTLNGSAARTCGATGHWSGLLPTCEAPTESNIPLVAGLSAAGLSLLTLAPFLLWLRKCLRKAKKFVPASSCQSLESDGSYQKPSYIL
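Material: HUVEC primary endothelial cells; Amount: 3,000 cells per well; Dosing: single concentration; Medium: EGM-2 growth medium on 0.1% gelatin-coated wells; Read-out basis: percent E-selectin-positive cells; Signal: immunofluorescence imaging; Control set: TNF-alpha, DMSO.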
DENV2 CPE: DENV2-induced cell death inhibition; CPE inhibition, % at 9.99 µM; DENV2-infected cells, cytopathic effect rescue, plate reader; 350,000 compounds, 1.7% hits; in the data active = CPE inhibition above about 20%, passing the limit was not always enough; inconclusive = no clear call, values can overlap the other calls; tested in BHK-21 cells;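 note: 0% = median of neutral control wells and 100% = median of positive control wells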
Starred values were filed as active, the others as inactive; ? = inconclusive; nt = no result given.

SMILES	SIRT5 block	E-sel inducer	DENV2 CPE
CN(C)CC#Cc1ccc([C@@H]2[C@@H](CO)N3CCCCN(C(=O)Cc4ccccn4)C[C@@H]23)cc1	-4.2	0.1	-12.3
COC(=O)C[C@]1(C(=O)OC)CN(C#N)N(c2ccc(Cl)cc2)C12c1ccccc1-c1ccccc12	-2.4	nt	nt
COc1ccc(N2C(=O)NC(=O)/C(=C\c3ccccc3[N+](=O)[O-])C2=O)cc1	-0.1	5.5	nt
O=C1Nc2ccccc2/C1=C/c1nc2ccccc2c(=O)n1-c1ccc(O)cc1	-2.3	-0.2	-2.9
Cc1cccc(CN2CCCC(C(=O)c3ccc(C(F)(F)F)cc3)C2)n1 (stereo not given)	1.9	nt	-0.4
Cc1cc(C(=O)OCC(=O)Nc2ccc(F)cc2F)c(C)n1C1CC1	-4.2	nt	?
COc1ccc(OC)c(NC(=O)N2C[C@H]3C[C@@H](C2)c2cccc(=O)n2C3)c1	1.8	nt	-9.5
CN(C(=O)Oc1cccc2ccccc12)C1C=CCC1 (stereo not given)	nt	0.3	65.0*
O=C1NC2C(=CC(O)C(O)C2O)c2cc3c(cc21)OCO3 (stereo not given)	nt	-0.4	4.2
C=C[C@H]1CN2CC[C@H]1C[C@H]2[C@H](O)c1ccnc2ccccc12	-0.5	0.1	14.4
COC(=O)C1=C(c2cccc(OCc3ccccc3)c2)C[C@@H]2CC[C@H]1N2C(=O)NC1CCN(Cc2ccccc2)CC1	2.3	-0.1	5.2
O=C(Cc1ccccn1)N1CCCCN2[C@H](C1)[C@@H](c1ccc(-c3ccccc3)cc1)[C@@H]2CO	0.3	0.7	20.7*
CC12CN3CC(C)(CN(C1)P3(=O)Oc1ccccc1)C2=O (stereo not given)	1.8	nt	nt
CCOC(=O)[C@]12Cc3cc4ccccc4cc3[C@H]1N(Cc1ccccc1)C(=O)c1ccccc12	26.8*	1.1	?
CCN1CCN(Cc2nc3ccc([N+](=O)[O-])cc3c(=O)n2-c2ccccc2F)CC1	1.3	0.1	-2.6
c1ccc(C2CC2)c(OCC2=NCCN2)c1	1.8	0.9	74.6*
O=C(Cc1ccccc1)N1CCCCN2[C@H](C1)[C@H](c1ccc(-c3ccccc3)cc1)[C@@H]2CO	nt	-0.5	-10.1
CCOc1cc(C(=O)N2CCC3(CC2)OCCO3)cc(OCC)c1OCC	-0.2	nt	-11.5
N#Cc1cccc(-c2ccc([C@H]3[C@@H](CO)N4CCCCN(C(=O)Cc5ccccc5)C[C@H]34)cc2)c1	-2.0	-0.6	26.5*
CC1(C)OC(c2ccccc2)=C/C(=C/C=C2C(=O)NC(=S)NC2=O)O1	-0.5	533.1*	1.4
C/C=C/c1ccc([C@@H]2[C@H](CO)N3CCCCN(C(=O)Cc4ccncc4)C[C@@H]23)cc1	0.4	0.6	-2.5
O=C1NC(=O)C(C2CCCCCC2)C(=O)N1	0.2	-0.2	-1.1
CN1OC[C@@H]2CN[C@H](c3ccc(Br)cc3)C[C@@H]21	-2.9	-1.6	25.7*
COC1CCC(OC2CC(C3(C)CCC4(CC(O)C(C)C(C(C)/C=C(\C)C(=O)C(C)CC(C)C(=O)O)O4)O3)OC3(OC(C4OC(O)(CO)C(C)CC4C)CC3C)C2C)OC1C (stereo not given)	24.1*	nt	-8.3
COC(=O)C1=C(c2ccc(Cl)c(C(F)(F)F)c2)C[C@@H]2CC[C@H]1N2C(=O)NCc1cc(C)oc1C(F)(F)F	nt	-0.1	25.5*
SMILES	SIRT5 block	E-sel inducer	DENV2 CPE
C[C@H]1C[C@@H](C)C(=O)[C@@H]([C@H](O)CC2CC(=O)NC(=O)C2)C1	nt	nt	123.6*
CC(=O)OC1(c2ccccc2)CCN(C)CC1(C)C (stereo not given)	15.3*	0.0	-0.5
C/C=C/c1ccc([C@@H]2[C@H]3CN(C(=O)Cc4ccncc4)CCCCN3[C@H]2CO)cc1	0.8	0.0	81.7*
CN(C)CC#Cc1ccc([C@H]2[C@@H](CO)N3CCCCN(C(=O)Cc4ccccn4)C[C@H]23)cc1	-3.2	-0.1	30.4*
CN1C[C@H]2CON(C)[C@H]2C[C@H]1c1cccc(Br)c1	2.2	0.1	2.8
CCc1ccccc1N1C(=O)/C(=C/c2ccc(N3CCN(C)CC3)o2)C(=O)NC1=S	-2.8	5.9	-4.5
CN1/C(=C\C=C2C(=O)NC(=S)NC2=O)C(C)(C)c2ccccc21	-8.8	nt	nt
NP(=O)(OCCCc1ccccc1)Oc1ccc(Cl)cc1 (stereo not given)	nt	nt	20.2*
COc1ccc(CCNCc2ccccc2F)cc1	-4.1	0.1	0.3
CCN(CC)C(=O)COc1cc(C)cc2oc(=O)c3c(c12)CCCC3	-6.4	nt	5.2
COc1cc2c(c(OC)c1OC)-c1ccc(O)cc1C(NC(C)=O)CC2 (stereo not given)	nt	0.2	16.0
COC(=O)C1=C(c2c(C)noc2C)C[C@@H]2CC[C@H]1N2C(=O)NC1CCCCC1	0.6	-0.1	48.2*
O=C1NC2C(=CC(O)C(O)C2O)c2cc3c(c(O)c21)OCO3 (stereo not given)	-4.4	-0.4	87.6*
C=CC1CN2CCC1C[C@@H]2CO (stereo not given in full)	0.4	nt	20.2*
Cc1ccc(N2C(=O)NC(=O)/C(=C\c3cnc(-c4ccccc4)nc3)C2=O)cc1	-0.1	1.1	10.4
COC(=O)C(C)NC(=S)N1CC2C[C@@H](C1)Cn1c2cccc1=O (stereo not given in full)	-2.3	22.2	5.8
CN(C)[C@@H]1C(=O)C(C(N)=O)=C(O)[C@@]2(O)C(=O)C3=C(O)c4c(O)ccc(Cl)c4[C@@](C)(O)C3C[C@@H]12 (stereo not given in full)	10.6	-2.4	3.3
CSc1ccc(CN2CCN(c3ccccc3C)CC2)cc1	-11.6	nt	14.4
COc1cccc2c1C(=O)c1c(O)c3c(c(O)c1C2=O)CC(O)(C(C)=NO)CC3OC1CC(N)C(O)C(C)O1 (stereo not given)	-1.0	3.3	-6.9
Cc1cc(OCc2ccc([N+](=O)[O-])cc2)c2c3c(c(=O)oc2c1)CCCC3	0.3	-0.6	151.3*
C1CCC2CCCCC2C1 (stereo not given)	nt	nt	33.4*
COc1ccc2nc(-c3ccc(CN4CCC(n5c(=O)[nH]c6cc(Cl)ccc65)CC4)cc3)c(-c3ccccc3)nc2c1	5.2	0.6	-0.9
NS(=O)(=O)c1ccc(-c2ccc(C=C3C(=O)NC(=O)NC3=O)o2)cc1	9.8	-0.1	11.2
CC(=O)O[C@@H]1CC[C@]2(C)C3CC[C@@]4(C)C(C[C@@H](O)[C@@H]4O)C3[C@@H](OC(C)=O)C[C@H]2C1 (stereo not given in full)	0.9	-0.3	-2.7
CN(C)CC1CCCCC1OC(=O)Cc1ccc(Cl)c([N+](=O)[O-])c1 (stereo not given)	-3.5	49.7*	-1.3
SMILES	SIRT5 block	E-sel inducer	DENV2 CPE
Cc1cccc(-n2c(/C=C/c3ccc([N+](=O)[O-])o3)nc3ccccc3c2=O)c1	18.2*	nt	-1.7
CCC(c1nnnn1-c1ccc2c(c1)OCCO2)N1CCC(n2c(=O)[nH]c3ccccc32)CC1 (stereo not given)	-5.5	1.0	?
CCOC(=O)[C@]12Cc3cc(OC)ccc3[C@H]1N(CCC(=O)OC)C(=O)c1cc(OC)ccc12	-2.7	-0.1	-9.9
O=C(Cc1cccnc1)N1CCCCN2[C@H](C1)[C@H](c1ccc(C#CC3(O)CCCC3)cc1)[C@@H]2CO	-3.2	0.2	24.8*
CCCC#Cc1ccc([C@@H]2[C@@H](CO)N3CCCCN(C(=O)Cc4ccccn4)C[C@H]23)cc1	-3.0	0.5	2.1
COC(=O)C1=C(c2c(C)noc2C)C[C@@H]2CC[C@H]1N2C(=O)NC1CC1	nt	-0.1	-16.2
C/C=C/c1ccc2c(c1)OCO2	nt	nt	20.1*
COc1ccc(NC2(C#N)CCCCC2)cc1	nt	5.4	3.6
COc1ccc(-n2nnnc2C(c2ccccc2)N2CCC(n3c(=O)[nH]c4ccccc43)CC2)cc1 (stereo not given)	nt	-0.5	-8.5
Cc1ccccc1O	nt	nt	-21.2

Source: PubChem BioAssay (Broad Institute)
